Biological target: not listed separately
Experiment: Inhibition of benzo(alpha)pyrene monooxygenase in phenobarbital-treated Sprague-Dawley rat liver microsomes using [3H]benzo(alpha)pyrene as substrate after 15 mins by liquid scintillation spectrometry
Conditions: read-out: I50
How it was run: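 Microsomes came from male Sprague-Dawley rats (60-80 g) given phenobarbital 80 mg/kg ip in saline on 3 days, then starved 24 h. The assay used 0.400 mg/mL protein, NADP/glucose 6-phosphate/G6PDH and 60 μM [3H]benzo[a]pyrene for 15 min at 37 °C. Hexane/alkali extraction was followed by scintillation counting, minus an ethanolic-NaOH-treated microsome blank. I50 used ≥4 inhibitor concentrations, log-dose plot, three replicates.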

O=c1cc(-c2ccccc2)oc2c1ccc1ccccc12 [ALPHA-NAPHTHOFLAVONE] and c1ccc(-c2cc3ccc4ccccc4c3o2)cc1 cannot be ordered by IC50: over 100 µM for the first, over 104 µM for the second.

O=c1cc(-c2ccc([N+](=O)[O-])cc2)oc2c1ccc1ccccc12 and O=c1cc(-c2cccc([N+](=O)[O-])c2)oc2c1ccc1ccccc12 cannot be ordered by IC50: over 99 µM for the first, over 100 µM for the second.

O=c1c(-c2ccccc2)coc2c1ccc1ccccc12 and COc1ccccc1-c1cc(=O)c2ccc3ccccc3c2o1 cannot be ordered by IC50: over 100 µM for the first, over 100 µM for the second.

Going from Nc1cc2c(=O)cc(-c3ccccc3)oc2c2ccccc12 to O=c1cc(-c2ccccc2)oc2c1cc(Br)c1ccccc12, the IC50 rises from 82 µM to over 97 µM. The first is the more potent here.

O=c1cc(-c2ccc3ccccc3c2)oc2c1ccc1ccccc12 and COc1ccc(-c2cc(=O)c3ccc4ccccc4c3o2)cc1 cannot be ordered by IC50: over 100 µM for the first, over 100 µM for the second.

O=c1cc(-c2ccccc2)oc2c1cc([N+](=O)[O-])c1ccccc12 and COc1cccc(-c2cc(=O)c3ccc4ccccc4c3o2)c1 cannot be ordered by IC50: over 200 µM for the first, over 98 µM for the second.

For O=c1cc(-c2ccc(Cl)cc2)oc2c1ccc1ccccc12, the IC50 was over 99 µM.

System: not listed separately
Experiment: Stimulation of benzo(alpha)pyrene monooxygenase in phenobarbital-treated Sprague-Dawley rat liver microsomes using [3H]benzo(alpha)pyrene as substrate at 100 uM after 15 mins by liquid scintillation spectrometry
Assay type: ADME
Conditions: 0.25 h
How it was run: (§1)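 Single-concentration change in benzo[a]pyrene oxidation versus solvent controls, using phenobarbital-induced male Sprague-Dawley rat liver microsomes at 0.400 mg/mL protein. Conditions: 60 μM [3H]benzo[a]pyrene, NADPH-generating system, 15 min at 37 °C. Termination used ethanolic NaOH, then hexane extraction and scintillation counting of the lower phase, corrected with an ethanolic-NaOH-treated microsome blank. Three replicates.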

Going from O=c1cc(-c2ccccc2)oc2c1ccc1ccccc12 [ALPHA-NAPHTHOFLAVONE] to O=c1cc(-c2cccc([N+](=O)[O-])c2)oc2c1ccc1ccccc12, the Activity rises from 21% to 42%.

For O=c1c(-c2ccccc2)coc2c1ccc1ccccc12, the Activity was 6%.

System: not listed separately
Experiment: Stimulation of benzo(alpha)pyrene monooxygenase in phenobarbital-treated Sprague-Dawley rat liver microsomes using [3H]benzo(alpha)pyrene as substrate at 98 uM after 15 mins by liquid scintillation spectrometry
Assay type: ADME
Conditions: 0.25 h
How it was run: as §1

Molecule COc1cccc(-c2cc(=O)c3ccc4ccccc4c3o2)c1 has an Activity of 9%.

System: benzo(alpha)pyrene monooxygenase
Experiment: Inhibition of benzo(alpha)pyrene monooxygenase in phenobarbital-treated Sprague-Dawley rat liver microsomes using [3H]benzo(alpha)pyrene as substrate at 104 uM after 15 mins by liquid scintillation spectrometry
Conditions: liver microsomes from phenobarbital-treated rats, probe [3H]benzo(alpha)pyrene
How it was run: as §1

With c1ccc(-c2cc3ccc4ccccc4c3o2)cc1 the inhibition at 0.25 h, 104 µM was 34%.

System: not listed separately
Experiment: Stimulation of benzo(alpha)pyrene monooxygenase in phenobarbital-treated Sprague-Dawley rat liver microsomes using [3H]benzo(alpha)pyrene as substrate at 200 uM after 15 mins by liquid scintillation spectrometry
Assay type: ADME
Conditions: 0.25 h
How it was run: as §1

In the case of O=c1cc(-c2ccccc2)oc2c1cc([N+](=O)[O-])c1ccccc12, the Activity is reported as 43%.

System: not listed separately
Experiment: Stimulation of benzo(alpha)pyrene monooxygenase in phenobarbital-treated Sprague-Dawley rat liver microsomes using [3H]benzo(alpha)pyrene as substrate at 99 uM after 15 mins by liquid scintillation spectrometry
Assay type: ADME
Conditions: 0.25 h
How it was run: as §1

In the case of O=c1cc(-c2ccc([N+](=O)[O-])cc2)oc2c1ccc1ccccc12, the Activity is reported as 33%.

System: benzo(alpha)pyrene monooxygenase
Experiment: Inhibition of benzo(alpha)pyrene monooxygenase in 3-methylcholanthrene-treated Sprague-Dawley rat liver microsomes using [3H]benzo(alpha)pyrene as substrate at 100 uM after 15 mins by liquid scintillation spectrometry
Conditions: liver microsomes from 3-methylcholanthrene-treated rats, probe [3H]benzo(alpha)pyrene
How it was run: (§2)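 Percent inhibition or stimulation was measured at the single stated inhibitor concentration, relative to solvent-only controls. Hepatic microsomes were from 3-methylcholanthrene-pretreated male Sprague-Dawley rats, used at 0.200 mg/mL protein with an NADPH-generating system. Substrate was 60 μM [3H]benzo[a]pyrene, incubated 15 min at 37 °C. The reaction was stopped with NaOH in 80% ethanol, hexane-extracted, and the aqueous phase counted. Triplicate samples.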

First: O=c1c(-c2ccccc2)coc2c1ccc1ccccc12
Second: O=c1cc(-c2cccc([N+](=O)[O-])c2)oc2c1ccc1ccccc12
The inhibition at 0.25 h, 100 µM of the first is lower: 18% for the first, 36% for the second.

For COc1ccc(-c2cc(=O)c3ccc4ccccc4c3o2)cc1, the inhibition at 0.25 h, 100 µM was 46%.

System: benzo(alpha)pyrene monooxygenase
Experiment: Inhibition of benzo(alpha)pyrene monooxygenase in 3-methylcholanthrene-treated Sprague-Dawley rat liver microsomes using [3H]benzo(alpha)pyrene as substrate at 99 uM after 15 mins by liquid scintillation spectrometry
Conditions: liver microsomes from 3-methylcholanthrene-treated rats, probe [3H]benzo(alpha)pyrene
How it was run: as §2

Work on O=c1cc(-c2ccc([N+](=O)[O-])cc2)oc2c1ccc1ccccc12 yielded an inhibition at 0.25 h, 99 µM of 0%.

System: benzo(alpha)pyrene monooxygenase
Experiment: Inhibition of benzo(alpha)pyrene monooxygenase in phenobarbital-treated Sprague-Dawley rat liver microsomes using [3H]benzo(alpha)pyrene as substrate at 99 uM after 15 mins by liquid scintillation spectrometry
Conditions: liver microsomes from phenobarbital-treated rats, probe [3H]benzo(alpha)pyrene
How it was run: as §1

Work on O=c1cc(-c2ccc(Cl)cc2)oc2c1ccc1ccccc12 yielded an inhibition at 0.25 h, 99 µM of 0%.

System: benzo(alpha)pyrene monooxygenase
Experiment: Inhibition of benzo(alpha)pyrene monooxygenase in phenobarbital-treated Sprague-Dawley rat liver microsomes using [3H]benzo(alpha)pyrene as substrate at 100 uM after 15 mins by liquid scintillation spectrometry
Conditions: liver microsomes from phenobarbital-treated rats, probe [3H]benzo(alpha)pyrene
How it was run: as §1

First: COc1ccccc1-c1cc(=O)c2ccc3ccccc3c2o1
Second: COc1ccc(-c2cc(=O)c3ccc4ccccc4c3o2)cc1
The inhibition at 0.25 h, 100 µM of the first is higher: 34% for the first, 0% for the second.

With O=c1cc(-c2ccc3ccccc3c2)oc2c1ccc1ccccc12 the inhibition at 0.25 h, 100 µM was 0%.

Biological target: not listed separately
Experiment: Inhibition of benzo(alpha)pyrene monooxygenase in 3-methylcholanthrene-treated Sprague-Dawley rat liver microsomes using [3H]benzo(alpha)pyrene as substrate after 15 mins by liquid scintillation spectrometry
Conditions: read-out: I50
How it was run: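 Liver microsomes from male Sprague-Dawley rats (60-80 g) given 3-methylcholanthrene 20 mg/kg ip in corn oil on 2 days, then starved 24 h. Run with 0.200 mg/mL protein, NADPH-generating system and 60 μM [3H]benzo[a]pyrene for 15 min at 37 °C. Hydroxylated products were taken into alkali and counted. I50 came from log concentration vs % activity, with at least four concentrations and triplicates.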

Going from O=c1cc(-c2ccccc2)oc2c1ccc1ccccc12 [ALPHA-NAPHTHOFLAVONE] to c1ccc(-c2cc3ccc4ccccc4c3o2)cc1, the IC50 rises from 10 µM to over 104 µM. The first is the more potent here.

O=c1cc(-c2ccc([N+](=O)[O-])cc2)oc2c1ccc1ccccc12 and O=c1cc(-c2cccc([N+](=O)[O-])c2)oc2c1ccc1ccccc12 cannot be ordered by IC50: over 99 µM for the first, over 100 µM for the second.

First: O=c1c(-c2ccccc2)coc2c1ccc1ccccc12
Second: COc1ccccc1-c1cc(=O)c2ccc3ccccc3c2o1
The IC50 of the first is higher: over 100 µM for the first, 13 µM for the second. The second is the more potent here.

Going from Nc1cc2c(=O)cc(-c3ccccc3)oc2c2ccccc12 to O=c1cc(-c2ccccc2)oc2c1cc(Br)c1ccccc12, the IC50 rises from 31 µM to over 97 µM. The first is the more potent here.

Going from O=c1cc(-c2ccc3ccccc3c2)oc2c1ccc1ccccc12 to COc1ccc(-c2cc(=O)c3ccc4ccccc4c3o2)cc1, the IC50 rises from 11 µM to over 100 µM.

Compared with O=c1cc(-c2ccccc2)oc2c1cc([N+](=O)[O-])c1ccccc12, COc1cccc(-c2cc(=O)c3ccc4ccccc4c3o2)c1 is lower in IC50: over 200 µM for the first, 11 µM for the second. The second is the more potent here.

Work on O=c1cc(-c2ccc(Cl)cc2)oc2c1ccc1ccccc12 yielded an IC50 of 13 µM.

System: not listed separately
Experiment: Stimulation of benzo(alpha)pyrene monooxygenase in 3-methylcholanthrene-treated Sprague-Dawley rat liver microsomes using [3H]benzo(alpha)pyrene as substrate at 200 uM after 15 mins by liquid scintillation spectrometry
Assay type: ADME
Conditions: 0.25 h
How it was run: as §2

O=c1cc(-c2ccccc2)oc2c1cc([N+](=O)[O-])c1ccccc12 gave an Activity of 34%.

Reference: ChEMBL document CHEMBL3227958, “A preliminary structure-activity study of the mixed-function oxidase inhibitor 7,8-benzoflavone” (J Med Chem, 1979)
